Measurements: ChEMBL document CHEMBL4014261, “Design, Synthesis, and Antimicrobial Evaluation of a Novel Bone-Targeting Bisphosphonate-Ciprofloxacin Conjugate for the Treatment of Osteomyelitis Biofilms” (J Med Chem, 2017)
In brackets after ≈: the same amount, converted by molar mass. Blank lines part the entries; values can stand above or below the molecule they belong to. Activity calls are given as the source filed them. The calls are words filed in the database; no cut-off is given here.

Experiments:
Staphylococcus aureus [1] = test: Antibacterial activity against methicillin-sensitive Staphylococcus aureus isolate 4 planktonic cells after 24 hrs by microdilution assay; format: functional; conditions: isolate 4, 24 h
Summary of the method: (§1)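 Planktonic cells at 1 × 10^5 CFU/mL were exposed to compound, and A580 was read at 0 h and after 24 h at 37 °C with shaking. Controls were medium plus microbes, with 1% (v/v) DMSO where the solvent was used. Relative cell number was calculated against the control. Results were confirmed by subculture in fresh medium (48 h, 37 °C) and plating. Conjugate concentrations were expressed as parent-antibiotic equivalents.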

Staphylococcus aureus [2] = test: Antibacterial activity against methicillin-sensitive Staphylococcus aureus isolate 2 planktonic cells after 24 hrs by microdilution assay; format: functional; conditions: isolate 2, 24 h; summary of the method: as §1
Staphylococcus aureus [3] = test: Antibacterial activity against methicillin-sensitive Staphylococcus aureus isolate 1 planktonic cells after 24 hrs by microdilution assay; format: functional; conditions: isolate 1, 24 h; summary of the method: as §1
Staphylococcus aureus [4] = test: Antibacterial activity against methicillin-sensitive Staphylococcus aureus isolate 3 planktonic cells after 24 hrs by microdilution assay; format: functional; conditions: isolate 3, 24 h; summary of the method: as §1
Staphylococcus aureus [5] = test: Antibacterial activity against methicillin-sensitive Staphylococcus aureus isolate 5 planktonic cells after 24 hrs by microdilution assay; format: functional; conditions: isolate 5, 24 h; summary of the method: as §1
Staphylococcus aureus [6] = test: Antibacterial activity against methicillin-sensitive Staphylococcus aureus isolate 6 planktonic cells after 24 hrs by microdilution assay; format: functional; conditions: isolate 6, 24 h; summary of the method: as §1
Staphylococcus aureus [7] = test: Antibacterial activity against methicillin-sensitive Staphylococcus aureus ATCC 6538 planktonic cells after 24 hrs by microdilution assay; format: functional; conditions: ATCC 6538, 24 h; summary of the method: as §1
Staphylococcus aureus [8] = test: Antibiofilm activity against Staphylococcus aureus ATCC 6538 assessed as reduction in bacterial adherence to HA at 0.24 to 7.8 ug/ml pretreated with HA for 24 hrs followed by organism inoculation measured after 24 hrs; format: functional
Summary of the method: (§2)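 HA spherules (final 10 mg/mL) in TSB were preincubated 24 h at 37 °C with shaking with compound (final 0.12–250 mg/L), then pelleted and the supernatant discarded. They were inoculated with 1 mL S. aureus at 10^5 CFU/mL. A580 was read at 0 and 24 h (37 °C, shaking) against controls without spherules and spherules without compound; spherules were also plated for CFU.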

Staphylococcus aureus [9] = test: Bactericidal activity against Staphylococcus aureus ATCC 6538 biofilm using hydroxyapatite as substrate assessed as reduction in colony forming units at 0.24 to 250 ug/ml after 24 hrs; format: functional
Staphylococcus aureus [10] = test: Antibiofilm activity against Staphylococcus aureus ATCC 6538 assessed as reduction in bacterial adherence to HA at 15.6 to 250 ug/ml pretreated with HA for 24 hrs followed by organism inoculation measured after 24 hrs; format: functional; summary of the method: as §2
Pseudomonas aeruginosa = test: Bactericidal activity against Pseudomonas aeruginosa ATCC 15442 biofilm using hydroxyapatite as substrate assessed as reduction in colony forming units at 8 ug/ml at pH 4.8 to 7.4 after 24 hrs; format: functional
Staphylococcus aureus [11] = test: Antibiofilm activity against Staphylococcus aureus ATCC 6538 assessed as CFU counts at 400 ug/mL pretreated with HA for 24 hrs followed by organism inoculation measured after 24 hrs (reference value: 8.1 x 10^10CFU); format: functional
Staphylococcus aureus [12] = test: Antibacterial activity against methicillin-sensitive Staphylococcus aureus isolate 1 planktonic cells at 5 mg after 24 hrs by disc diffusion test; set-up: dose or concentration left out as unconfirmed; conditions: isolate 1, 24 h, read-out: DIZ
Staphylococcus aureus [13] = test: Antibacterial activity against methicillin-sensitive Staphylococcus aureus isolate 3 planktonic cells at 5 mg after 24 hrs by disc diffusion test; set-up: dose or concentration left out as unconfirmed; conditions: isolate 3, 24 h, read-out: DIZ
Staphylococcus aureus [14] = test: Antibacterial activity against methicillin-resistant Staphylococcus aureus MR4-CIPS planktonic cells after 24 hrs by microdilution assay; format: functional
Summary of the method: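 Broth microdilution: 100 µL of 1 × 10^5 CFU/mL inoculum with graded compound concentrations, read at 580 nm before and after 24 h at 37 °C with shaking to prevent biofilm formation. Relative cell number is taken against medium + microbes controls, with 1% DMSO in the ciprofloxacin control. Growth is confirmed by 48 h subculture in fresh medium and by plating. MIC is expressed as parent-antibiotic equivalents.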

Staphylococcus aureus [15] = test: microbe, parasite or virus in culture; set-up: dose or concentration left out as unconfirmed; conditions: ATCC 6538, 24 h, read-out: DIZ
Staphylococcus aureus [16] = test: Antibacterial activity against methicillin-resistant Staphylococcus aureus MR4-CIPS planktonic cells at 5 mg after 24 hrs by disc diffusion test; set-up: dose or concentration left out as unconfirmed; conditions: read-out: DIZ
[17] = system: Aggregatibacter actinomycetemcomitans; test: Antibiofilm activity against Aggregatibacter actinomycetemcomitans D7S-1 serotype A after 24 hrs by microdilution assay; format: functional
Staphylococcus aureus [18] = test: Antibiofilm activity against Staphylococcus aureus ATCC 6538 assessed as CFU counts at 100 ug/mL pretreated with HA for 24 hrs followed by organism inoculation measured after 24 hrs (reference value: 8.1 x 10^10CFU); format: functional
Summary of the method: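 HA discs were soaked 24 h at 37 °C in 2 mL compound solution, with DMSO or phosphate-buffer controls, then rinsed 3× with sterile water. Discs were inoculated with 2 mL of 0.5 McFarland S. aureus ATCC 6538 for biofilm formation. Biofilm CFU were counted after 24 h growth.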

Staphylococcus aureus [19] = test: Antibacterial activity against methicillin-sensitive Staphylococcus aureus isolate 6 planktonic cells at 5 mg after 24 hrs by disc diffusion test; set-up: dose or concentration left out as unconfirmed; conditions: isolate 6, 24 h, read-out: DIZ
[20] = system: Aggregatibacter actinomycetemcomitans; test: Antibiofilm activity against Aggregatibacter actinomycetemcomitans infected in jawbone peri-implant osteomyelitis Sprague-Dawley rat model assessed as bacterial count in bone per gram at 10 mg/kg, ip administered 3 times per week measured after 1 week post pharmacotherapy relative to control; format: functional
Summary of the method: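 Rats carried two titanium implants each, preinoculated with A. actinomycetemcomitans D7S-1 biofilm (10^9 CFU), placed bilaterally in palatal bone. One week after surgery, randomized groups received i.p. doses in sterile saline; the negative control was endotoxin-free saline. One week after treatment, 1 cm² peri-implant tissue and bone were homogenized in 0.5% saponin, serially diluted 10-fold and spread-plated on modified TSB (37 °C, 5% CO2, 48 h). Read-out was CFU/g and mean log10 reduction; analysts were blinded.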

Staphylococcus aureus [21] = test: Antibiofilm activity against Staphylococcus aureus ATCC 6538 assessed as CFU counts at 200 ug/mL pretreated with HA for 24 hrs followed by organism inoculation measured after 24 hrs (reference value: 8.1 x 10^10CFU); format: functional
Staphylococcus aureus [22] = test: Antibacterial activity against methicillin-sensitive Staphylococcus aureus isolate 2 planktonic cells at 5 mg after 24 hrs by disc diffusion test; set-up: dose or concentration left out as unconfirmed; conditions: isolate 2, 24 h, read-out: DIZ
[23] = system: Aggregatibacter actinomycetemcomitans; test: Antibiofilm activity against Aggregatibacter actinomycetemcomitans D7S-1 serotype A at 5 mg after 24 hrs by disc diffusion assay; format: functional; conditions: read-out: DIZ
Staphylococcus aureus [24] = test: Antibacterial activity against methicillin-sensitive Staphylococcus aureus isolate 5 planktonic cells at 5 mg after 24 hrs by disc diffusion test; set-up: dose or concentration left out as unconfirmed; conditions: isolate 5, 24 h, read-out: DIZ
Staphylococcus aureus [25] = test: Bactericidal activity against Staphylococcus aureus ATCC 6538 biofilm using hydroxyapatite as substrate assessed as reduction in colony forming units after 24 hrs; format: functional
Summary of the method: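 Biofilms were started from a 1 McFarland suspension, allowed to adhere 4 h at 37 °C on HA discs or polystyrene well bottoms, then rinsed. They were exposed 24 h at 37 °C to TSB containing 0.24–125 mg/L compound. Cells were detached in 0.5% saponin by 1 min vortexing, serially diluted and plated on Columbia (S. aureus) or MacConkey (P. aeruginosa) agar, 37 °C, 24 h. Read-out was mean CFU/mm² ± SEM; HA area was measured by X-ray tomography.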

Staphylococcus aureus [26] = test: Antibacterial activity against methicillin-sensitive Staphylococcus aureus isolate 4 planktonic cells at 5 mg after 24 hrs by disc diffusion test; set-up: dose or concentration left out as unconfirmed; conditions: isolate 4, 24 h, read-out: DIZ

MIC (Staphylococcus aureus [1]): 62.5 µg/mL (≈ 100 µM)
MIC (Staphylococcus aureus [2]): 31.2 µg/mL (≈ 50 µM)
MIC (Staphylococcus aureus [3]): 31.2 µg/mL (≈ 50 µM)
MIC (Staphylococcus aureus [4]): 15.6 µg/mL (≈ 25 µM)
MIC (Staphylococcus aureus [5]): 7.8 µg/mL (≈ 12.5 µM)
MIC (Staphylococcus aureus [6]): 15.6 µg/mL (≈ 25 µM)
MIC (Staphylococcus aureus [7]): 62.5 µg/mL (≈ 100 µM)
SMILES: O=C(O)c1cn(C2CC2)c2cc(N3CCN(C(=O)c4ccc(CC(P(=O)(O)O)P(=O)(O)O)cc4)CC3)c(F)cc2c1=O
Activity (Staphylococcus aureus [8]): inactive
Activity (Staphylococcus aureus [9]): inactive
Activity (Staphylococcus aureus [10]): inactive

SMILES: O=C(O)c1cn(C2CC2)c2cc(N3CCNCC3)c(F)cc2c1=O [CIPROFLOXACIN]
Activity (Pseudomonas aeruginosa): inactive
Activity (Staphylococcus aureus [11]): Active
zone of inhibition (Staphylococcus aureus [12]): 25 to 40 mm
zone of inhibition (Staphylococcus aureus [13]): 25 to 40 mm
MIC (Staphylococcus aureus [14]): 1 µg/mL (≈ 3.02 µM)
zone of inhibition (Staphylococcus aureus [15]): 25 to 40 mm
MIC (Staphylococcus aureus [1]): 1 µg/mL (≈ 3.02 µM)
zone of inhibition (Staphylococcus aureus [16]): 25 to 40 mm
MIC (Staphylococcus aureus [2]): 0.25 µg/mL (≈ 0.754 µM)
MIC90 [17]: 2 µg/mL (≈ 6.04 µM)
Activity (Staphylococcus aureus [18]): Active
MIC (Staphylococcus aureus [3]): 1 µg/mL (≈ 3.02 µM)
MIC (Staphylococcus aureus [4]): 0.25 µg/mL (≈ 0.754 µM)
MIC (Staphylococcus aureus [5]): 0.5 µg/mL (≈ 1.51 µM)
MIC (Staphylococcus aureus [6]): 1 µg/mL (≈ 3.02 µM)
zone of inhibition (Staphylococcus aureus [19]): 25 to 40 mm
Activity [20]: 90%
Activity (Staphylococcus aureus [21]): Active
zone of inhibition (Staphylococcus aureus [22]): 25 to 40 mm
zone of inhibition at 5000 µg/disc [23]: > 40 mm
zone of inhibition (Staphylococcus aureus [24]): 25 to 40 mm
MIC (Staphylococcus aureus [7]): 1 µg/mL (≈ 3.02 µM)
MBIC90 (Staphylococcus aureus [25]): 8 µg/mL
zone of inhibition (Staphylococcus aureus [26]): 25 to 40 mm
